Screens (PubChem)
SMARCA2 act: activators of SMARCA2 function; 370,000 tested, 1% active; activation, % at 9.1 µM; MG213 cells, MMTV-luciferase reporter, dexamethasone, overnight; in the data active = activation above about 7.8%
MC4R antagonist: human MC4R antagonism in cAMP assay; P32245; MC4R-expressing cells, MTII-stimulated cAMP, LANCE TR-FRET; inhibition, % at 6.5 µM; 360,000 tested, 0.48% active;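 active = inhibition above its plate's cutoff, the mean of tested wells on that plate plus 3 SD, cut at about 29% in these data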
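material = U2OS cells stably expressing human melanocortin 4 receptor (MC4R) | also added = Melanotan II challenge | dosing = single nominal compound dose of 6.5 µM | detection = TR-FRET with Eu-cAMP and labeled anti-cAMP, 671 nm | replication = singlicate | timing = compound 30 min, challenge 1 h, detection 1 h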
F508del corr: CFTR F508del correction in bronchial cells; 350,000 tested, 0.36% active; AID 720511; activity (quench increase), % at 7.58 µM; CFBE cells, YFP halide quenching; stimulated with forskolin plus potentiator P3; % fluorescence drop versus neutral controls;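 active = mean added fluorescence quench of at least 8% versus neutral control, with both replicates also reaching 8%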;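 note: cells transiently co-express mutant CFTR-F508del with the halide-sensitive YFP; corrector assay measuring rescue of mutant channel to the surface after 24 h compound exposure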
MC4R ag barr: activates human MC4R beta-arrestin recruitment | U2OS MC4R beta-arrestin complementation, luminescence; percent of melanotan II response, DMSO zero | activation, % at 8.9 µM | 360,000 tested, 0.98% active;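 active = activation above a per-plate cutoff, the mean activation of sample wells on that plate plus 3 SD, cut at about 8% in these data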
MC4R barr conf: human MC4R beta-arrestin agonism confirmation. AID 602192. 2,400 tested, 31% active. U2OS MC4R beta-arrestin recruitment, luminescence; scaled DMSO 0%, Melanotan II 100%. activation, % at 8.9 µM. shares compounds with MC4R ag barr;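 active = mean activation across replicates above the hit cutoff set in the earlier primary screen, cut at about 8% in these data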
MOR DOR agonist: OPRM1-OPRD1 heterodimer agonism counter-screen | shares compounds with MC4R ag barr | U2OS PathHunter beta-arrestin, beta-gal luminescence; percent of deltorphin B response, DMSO zero | activation, % at 9.2 µM | 2,400 tested, 5.8% active;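 active = mean activation across replicates exceeds the hit threshold derived in the earlier primary screen, cut at about 18% in these data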
Target sequence (P35372 whole entry, looked up): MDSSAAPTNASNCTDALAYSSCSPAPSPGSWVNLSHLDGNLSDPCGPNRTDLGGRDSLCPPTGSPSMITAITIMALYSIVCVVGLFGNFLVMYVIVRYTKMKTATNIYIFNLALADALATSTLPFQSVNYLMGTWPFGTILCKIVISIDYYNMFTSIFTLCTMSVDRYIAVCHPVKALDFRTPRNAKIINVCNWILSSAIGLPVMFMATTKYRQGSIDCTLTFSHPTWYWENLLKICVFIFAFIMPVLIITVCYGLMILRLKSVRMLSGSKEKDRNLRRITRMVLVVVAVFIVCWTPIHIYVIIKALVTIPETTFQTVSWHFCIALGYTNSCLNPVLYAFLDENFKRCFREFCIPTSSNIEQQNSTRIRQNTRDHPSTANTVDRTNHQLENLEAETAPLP
Target sequence (P41143 whole entry, looked up): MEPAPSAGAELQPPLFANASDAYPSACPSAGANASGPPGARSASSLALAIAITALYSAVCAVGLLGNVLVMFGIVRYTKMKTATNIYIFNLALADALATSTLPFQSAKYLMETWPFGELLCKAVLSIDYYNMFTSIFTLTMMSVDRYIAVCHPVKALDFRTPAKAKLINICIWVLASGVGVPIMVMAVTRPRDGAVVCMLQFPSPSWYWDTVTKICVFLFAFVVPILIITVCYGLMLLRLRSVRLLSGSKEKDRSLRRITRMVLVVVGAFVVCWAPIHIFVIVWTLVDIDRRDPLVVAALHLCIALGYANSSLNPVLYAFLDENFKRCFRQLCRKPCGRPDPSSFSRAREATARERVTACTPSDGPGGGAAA
Large screens that a line does not name were inactive (follow-up assays come after a bar, where shown); ! = a repeat was not active. A selection: hits, their analogues and other compounds. The true share with any hit is near 2.1%.

O=C(CCS(=O)(=O)c1ccccc1)Nc1nnc(C(F)(F)F)s1	none
CCc1nc2c(oc3ccccc32)c(=O)[nH]1	none (no result: F508del corr)
COc1ccc(/C=C2/SC(=S)N(Cc3ccccc3)C2=O)cc1O	MC4R ag barr 12.2 | MC4R barr conf inactive | MOR DOR agonist inactive
COCCNc1nnc(SC(C)C(=O)Nc2ccc(-c3nc4ccc(C)cc4s3)cc2)s1 (configuration not stated)	MC4R ag barr 14.6 (no result: F508del corr) | MC4R barr conf inactive | MOR DOR agonist inactive
CCN1/C(=C/c2ccc3cc(C)cc(C)c3[n+]2CC)Sc2cc(C)ccc21	F508del corr 65.0, MC4R ag barr 45.0 | MC4R barr conf 87.1 | MOR DOR agonist inactive
Cc1ccccc1OCc1nc(-c2ccc(NC(=O)c3ccco3)cc2)no1	MC4R ag barr 23 (no result: F508del corr) | MC4R barr conf inactive | MOR DOR agonist inactive
CC(C)C(=O)NN(C(=O)c1ccccc1)c1ccccc1	none
Cc1ccc(Cl)cc1-n1c(SCC(=O)NCCC2=CCCCC2)nc2n[nH]c(C)c2c1=N	none
CCOC(=O)c1c(CSc2ccc(CC)cc2)oc2ccc(O)c(CN(C)C)c12	MC4R ag barr 20.2 | MC4R barr conf 15.5 | MOR DOR agonist inactive
Cc1ccc(S(=O)(=O)Nc2cccc3c2O[C@H](CN(C)C)[C@@H](C)CN([C@@H](C)CO)C3=O)cc1	none (no result: SMARCA2 act, MC4R antagonist, MC4R ag barr)
CCOc1ccc(Nc2nc(-c3cccnc3)cs2)cc1	MC4R ag barr 24.8 | MC4R barr conf inactive | MOR DOR agonist inactive
O=C(NCCc1ccccc1)c1noc2c1CCc1ccccc1-2	MC4R ag barr 13.3 (no result: F508del corr) | MC4R barr conf inactive | MOR DOR agonist inactive
COc1ccc(NC(=S)N/N=C/c2cccn2Cc2ccc(F)cc2)cc1	MC4R ag barr 10 | MC4R barr conf inactive | MOR DOR agonist inactive
CC(=O)c1nn(-c2ccc(Br)cc2)cc1C(=O)c1ccccc1	MC4R ag barr 29.0 (no result: F508del corr) | MC4R barr conf inactive | MOR DOR agonist 19.0
CN1CCN(c2cc(N3CCc4ccccc4C3)c(F)cc2[N+](=O)[O-])CC1	MC4R ag barr 14.5 (no result: F508del corr) | MC4R barr conf 10.8 | MOR DOR agonist inactive
COc1ccc(-c2nnc(SCC(=O)c3cccs3)o2)cc1	none (no result: F508del corr)
CS(=O)(=O)c1ccc2nc(NC(=O)c3cc([N+](=O)[O-])cc([N+](=O)[O-])c3)sc2c1	none
C[C@H](CO)N1C[C@H](C)[C@H](CN(C)C(=O)Nc2ccc3c(c2)OCCO3)OCc2cn(nn2)CCCC1=O	none (no result: SMARCA2 act, MC4R antagonist, MC4R ag barr)
CCOc1ccccc1N(CC(=O)Nc1ccc(S(=O)(=O)N2CCOCC2)cc1)S(=O)(=O)c1ccccc1	none (no result: SMARCA2 act, F508del corr)
COc1ccc(C(=O)c2cn(-c3cccc(Br)c3)nc2C(C)=O)cc1	MC4R ag barr 15.3 | MC4R barr conf inactive | MOR DOR agonist inactive
O=C(COC(=O)Cc1cccc(C(F)(F)F)c1)NC1CC1	none (no result: F508del corr)
O=c1[nH]c(Cn2nnc(-c3ccccc3)n2)nc2scc(-c3ccccc3)c12	MC4R ag barr 12 (no result: F508del corr) | MC4R barr conf inactive | MOR DOR agonist inactive
COc1cccc(-c2nc(NCc3cccnc3)c3ccccc3n2)c1O	MC4R ag barr 16 | MC4R barr conf inactive | MOR DOR agonist inactive
C[C@@H]1CN([C@H](C)CO)C(=O)c2cc(-c3ccc(C#N)cc3)cnc2O[C@H]1CN(C)CC1CCCC1	none (no result: SMARCA2 act, MC4R antagonist, MC4R ag barr)
O=C(COC(=O)c1ccc2ncsc2c1)Nc1ccccc1Cl	none
Cc1cc(-n2c(C)cc(C(=O)CSc3nnnn3-c3ccc(Cl)cc3)c2C)no1	MC4R ag barr 19.9 (no result: F508del corr) | MC4R barr conf inactive | MOR DOR agonist inactive
Cc1ccc(N(CC(=O)NCCc2ccccc2)C(=O)c2csnn2)cc1	none
CN(C)C(=O)/C(C#N)=C\c1cc(Br)c(Sc2ccc(Cl)cc2)o1	MC4R ag barr 13.8 (no result: SMARCA2 act, F508del corr) | MC4R barr conf inactive | MOR DOR agonist inactive
CCOC(=O)c1cnn(-c2ccccc2)c1N	none (no result: F508del corr)
COC(=O)c1ccc(NC(=O)COc2cccc3c2OC(C)(C)C3)cc1	none
Cn1c2ccccc2c2cnn(CC(=O)Nc3ccc(F)cc3F)c(=O)c21	MC4R ag barr 16 | MC4R barr conf inactive | MOR DOR agonist inactive
O=C(CN(CCc1ccccc1)S(=O)(=O)c1ccc(Cl)cc1)N/N=C/c1ccc2c(c1)OCO2	MC4R ag barr 24.6 (no result: F508del corr) | MC4R barr conf inactive | MOR DOR agonist inactive
Cc1ccc(C(=O)N2CCc3ccccc32)cc1NC(=O)c1ccco1	none
CCOc1ccc(NC(=O)/C=C/c2ccccc2)c([N+](=O)[O-])c1	MC4R ag barr 13 (no result: F508del corr) | MC4R barr conf inactive | MOR DOR agonist inactive
S=c1[nH]cc(-c2ccc(Cl)cc2)n1Cc1ccccc1	MC4R ag barr 19 | MC4R barr conf inactive | MOR DOR agonist inactive
COc1ccc(/C=C2\SC(=S)N(CCC(=O)Nc3cccc(O)c3)C2=O)cc1	MC4R ag barr 21.2 | MC4R barr conf inactive | MOR DOR agonist inactive
COc1ccc2c(c1)CCc1c(C(=O)Nc3ccc(OC)c(OC)c3)noc1-2	MC4R ag barr 19.9 (no result: F508del corr) | MC4R barr conf inactive | MOR DOR agonist inactive
CC(=O)c1nn(-c2ccc(Cl)cc2)cc1C(=O)c1ccc(C)cc1	MC4R ag barr 21.0 | MC4R barr conf 12.9 | MOR DOR agonist inactive
Cc1ccc(-n2nnnc2SCC(=O)Nc2nc(-c3ccc(F)cc3)cs2)cc1C	MC4R ag barr 24.1 (no result: F508del corr) | MC4R barr conf 13.2 | MOR DOR agonist inactive
CCc1ccc(O)c(N=Cc2cccc(C)c2O)c1	none
O=Nc1c(O)n(Cc2ccc(Cl)c(Cl)c2)c2ccccc12	MC4R ag barr 10 (no result: F508del corr) | MC4R barr conf inactive | MOR DOR agonist inactive
COc1ccc(NC(=O)/C=C/C(=O)O)c([N+](=O)[O-])c1	none
Cc1ccc(-n2c(C)nn(CCOc3ccccc3)c2=O)cc1	none
O=C1CC(c2cc(Br)ccc2F)c2cc3c(cc2N1)CCC3 (configuration not stated)	MC4R ag barr 16.3 (no result: SMARCA2 act) | MC4R barr conf inactive | MOR DOR agonist inactive
O=C(NN=Cc1cc(Cl)ccc1[N+](=O)[O-])c1cccc2ccccc12	MC4R ag barr 10.6 | MC4R barr conf inactive | MOR DOR agonist inactive
